Laboratory results published in ChEMBL document CHEMBL3352424, “Synthesis, biological evaluation and 3D-QSAR study of hydrazide, semicarbazide and thiosemicarbazide derivatives of 4-(adamantan-1-yl)quinoline as anti-tuberculosis agents” (Eur J Med Chem, 2014).
≈ marks a conversion by molar mass, not a printed value.

How the values were obtained:
L929 = experiment: Cytotoxicity against mouse L929 cells assessed as reduction in cell viability up to 200 ug/ml after 5 days by MTT assay; assay type: cell-based; conditions: l929, 120 h
Procedure, shortened: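 MTT viability assay in mouse fibroblasts, run on compounds active against TB, with 200 µg/mL as the highest test concentration.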

[1] = tested on: Mycobacterium tuberculosis; experiment: Antitubercular activity against Mycobacterium tuberculosis H37Rv strain at 6.25 ug/ml by microplate alamar blue assay; assay type: functional
[2] = tested on: Mycobacterium tuberculosis; experiment: Antitubercular activity against Mycobacterium tuberculosis H37Rv strain by BACTEC 460 radiometric assay; assay type: functional, organism-based
[3] = tested on: Mycobacterium tuberculosis; experiment: Antitubercular activity against Mycobacterium tuberculosis H37Rv strain at 1.56 ug/ml by microplate alamar blue assay; assay type: functional
[4] = tested on: Mycobacterium tuberculosis; experiment: Antitubercular activity against Mycobacterium tuberculosis H37Rv strain; assay type: functional

**Q.** Which results are given for `O=C(NNC(=O)c1cc(C23CC4CC(CC(C4)C2)C3)c2ccccc2n1)Nc1ccc(OC(F)(F)F)cc1`?
**A.** Activity (L929): Non-toxic; inhibition at 6.25 µg/mL [1]: 99%; IC50 [2]: 0.427 µM; MIC90 [2]: 3.12 µg/mL (≈ 5.96 µM); inhibition at 1.56 µg/mL [3]: 50%

**Q.** With `NNC(=O)c1cc(C23CC4CC(CC(C4)C2)C3)c2ccccc2n1` as the compound, how does the Activity (L929) read?
**A.** Its Activity is “Non-toxic”.

**Q.** And the MIC99 [4]?
**A.** The MIC99 was 3.12 µg/mL (≈ 9.72 µM).

**Q.** What does the source list for `Cc1ccc(NC(=S)NNC(=O)c2cc(C34CC5CC(CC(C5)C3)C4)c3ccccc3n2)cc1`?
**A.** Activity (L929): Non-toxic; inhibition at 6.25 µg/mL [1]: 23%; IC50 [2]: 45.7 µM; MIC90 [2]: 6.25 µg/mL (≈ 13.3 µM)
